# Compounds with a hit are over-represented: about 1.2% of the library has one in this group of screens.
# Tb hexokinase = T. brucei hexokinase 1 inhibition; AID 1430; inhibition, % at 10 µM; hit rate 0.11% among 220,000; recombinant TbHK1, G6PDH-coupled NADH A340;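 active means inhibition of 50% or more in the single-dose primary screen; inactive means inhibition below 50%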
# Diaphorase inh = counter-screen for diaphorase-based assays: diaphorase inhibitors and chemical oxidizers; AID 1217; diaphorase resazurin-to-resorufin fluorescence, NADH, 16 min; bacterial (C. kluyveri) enzyme, not human; inhibition, % at 20 µM; hit rate 0.69% among 190,000;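 active means primary screen inhibition at 20 µM above a set limit, cut at about 50% in these data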;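 further: plate controls were DMSO with full reaction for no effect and wells lacking NADH for full effect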
#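 Assay system: diaphorase enzyme from Clostridium kluyveri. Quantity: enzyme working solution with 0.14 U/mL diaphorase. Schedule: reaction incubation of 16 min at room temperature. Technique: resorufin fluorescence, excitation 544 nm, emission 590 nm. Controls: No-NADH positive control and DMSO neutral control.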
# PfGluPho inh = PfG6PD (Plasmodium falciparum) enzyme inhibition. PfGluPho enzyme, NADPH resazurin-diaphorase fluorescence. inhibition, % at 20 µM. hit rate 0.78% among 350,000;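 active means inhibition reaching at least a set limit at 20 µM in the primary screen, cut at about 59% in these data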;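 further: 0% = DMSO wells with substrate and 100% = DMSO wells lacking glucose-6-phosphate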
# HKDC1 inhibitor = HKDC1 (human) hexokinase inhibition | recombinant HKDC1, G6PDH/diaphorase resazurin coupled fluorescence | inhibition, % at 20 µM | hit rate 0.16% among 340,000 | AID 493160;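 active means inhibition above about 35% when tested at 20 µM, limit read from the data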;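 further: plate controls were DMSO wells with enzyme for no effect and DMSO wells lacking enzyme for full effect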
# Target sequence (Q2TB90 whole entry, looked up): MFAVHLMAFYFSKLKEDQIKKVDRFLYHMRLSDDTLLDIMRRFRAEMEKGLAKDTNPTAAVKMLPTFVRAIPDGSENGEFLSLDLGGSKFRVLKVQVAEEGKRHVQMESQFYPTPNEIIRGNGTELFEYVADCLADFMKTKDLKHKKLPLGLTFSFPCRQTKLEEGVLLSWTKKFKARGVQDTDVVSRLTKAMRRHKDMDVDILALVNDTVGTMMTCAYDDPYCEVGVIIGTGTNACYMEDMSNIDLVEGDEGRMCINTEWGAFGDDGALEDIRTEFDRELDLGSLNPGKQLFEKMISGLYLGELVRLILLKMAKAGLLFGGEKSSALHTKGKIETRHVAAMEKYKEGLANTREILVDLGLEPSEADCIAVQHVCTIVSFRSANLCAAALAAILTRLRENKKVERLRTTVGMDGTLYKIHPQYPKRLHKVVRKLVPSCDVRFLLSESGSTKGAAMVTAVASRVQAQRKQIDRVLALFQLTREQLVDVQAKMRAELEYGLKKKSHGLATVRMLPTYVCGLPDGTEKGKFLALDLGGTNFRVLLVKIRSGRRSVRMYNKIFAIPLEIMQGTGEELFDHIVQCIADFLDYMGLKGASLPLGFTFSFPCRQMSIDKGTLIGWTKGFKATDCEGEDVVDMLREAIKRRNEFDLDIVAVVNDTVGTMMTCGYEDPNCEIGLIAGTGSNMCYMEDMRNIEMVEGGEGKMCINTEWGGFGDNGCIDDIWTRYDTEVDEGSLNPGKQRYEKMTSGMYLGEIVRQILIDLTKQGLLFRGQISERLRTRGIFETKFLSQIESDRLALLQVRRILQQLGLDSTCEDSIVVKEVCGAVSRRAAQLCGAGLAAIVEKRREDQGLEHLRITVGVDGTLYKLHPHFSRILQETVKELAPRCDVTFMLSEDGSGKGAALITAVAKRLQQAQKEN
#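 Test system: Recombinant HKDC1 (HK5) hexokinase enzyme, produced in-house | Input: HKDC1 at 5 µg/mL | Buffer or medium: Tris pH 8.0 buffer with MgCl2, Tween-20, BSA, BME | Schedule: 90 min reaction incubation at room temperature, dark | Technique: Resazurin-to-resorufin fluorescence via G6PDH and diaphorase coupling, 525/613 nm | Controls: DMSO wells with and without enzyme mix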
# G6PDH counter = inhibits Leuconostoc G6PDH, flagging false hits in G6PDH-based assays | Purified L. mesenteroides G6PDH, diaphorase/resazurin coupled fluorescence, 45 min | inhibition, % at 5 µM | hit rate 0.12% among 200,000; in the data active means inhibition above about 50%
# * marks the source's active call; other numbers are inactive results; . = not tested or not shown.
SMILES,Tb hexokinase,Diaphorase inh,PfGluPho inh,HKDC1 inhibitor,G6PDH counter
Cc1ccc(O)c(N)c1,.,.,44,0,.
CCCSc1nc2sc3c(c2c(=O)[nH]1)CCN(Cc1ccccc1)C3,4,54*,-2,-2,-44
CS(=O)(=O)C1=NSC2=NC(=O)/C(=C\c3cccn3-c3ccc(Cl)cc3)C(=N)N21,14,51*,-23,23,-1
OC(Cc1cccnc1)c1ccccc1 (stereo not drawn),.,.,0,-3,.
CCCN(CCC)C(=O)CSc1nc2c(sc(=S)n2-c2ccc(OCC)cc2)c(=O)[nH]1,-11,80*,-9,-4,-4
O=C(/C=C/c1ccccc1)NC(=S)NNC(=O)c1cnccn1,-19,.,-9,-33,.
COc1cccc(CNc2ccc(N3CCCCC3)cc2)c1OC,5,60*,52,10,13
COc1cccc(C(N)=O)c1OC(=O)Cc1ccccc1F,.,.,19,2,.
CCc1cccc(NC(=O)C2CCCN(S(=O)(=O)c3cccs3)C2)c1 (stereo not drawn),.,.,33,0,.
CCOC(=O)c1oc2nc(C(C)C)c3c(c2c1N)CC(C)(C)OC3,-15,68*,48,33,12
N=C1/C(=C\c2ccc(-c3ccc(C(=O)O)cc3)o2)C(=O)N=C2SC=C(c3ccccc3)N12,-11,.,22,40*,.
Cn1nnnc1SCC(=O)Nc1ncc(C(F)(F)F)cc1Cl,.,.,-6,-7,.
O=[N+]([O-])c1cc(Cl)c(O)c2ncccc12,9,41,38,9,59*
COc1ccc(/C=C/C(=O)NC(=S)NNC(=O)c2cccnc2)cc1OC,-53,82*,-10,-16,-2
Nc1[nH]n2c(=O)cc(-c3ccccc3)nc2c1N=Nc1ccc2c(c1)OCO2,6,68*,.,.,24
CCn1c(=O)n(CC)c2cc(N3CCCC3)c(NC(=O)c3c(F)cccc3F)cc21,.,.,39,1,.
Cc1cc(C)c(S(=O)(=O)/N=C2\C=C(NS(=O)(=O)c3ccccc3)C(=O)c3ccccc32)c(C)c1,.,.,1,19,.
Cc1cccc(NC2=C/C(=N/S(=O)(=O)c3cccs3)c3ccccc3C2=O)c1,-5,13,62*,53*,53*
O=c1c2ccccc2c(C=NC2CCS(=O)(=O)C2)c(O)n1-c1ccccc1 (stereo not drawn),-17,15,-8,9,5
CCOC(=O)C1=C(C)c2ccccc2N(C(=O)OC)C1(C)C(=O)OCC (stereo not drawn),.,.,61*,21,.
Nc1cc2nn(-c3ccccc3)nc2cc1Cl,-2,81*,5,22,55*
CN(C1=C(NC(=O)c2ccccc2)C(=O)c2ccccc2C1=O)C1CCS(=O)(=O)C1 (stereo not drawn),19,59*,.,.,34
CCSC1=N/C(=C\c2ccc(-c3ccccc3[N+](=O)[O-])o2)C(=O)S1,1,63*,8,9,46
Cc1c(/C=N\NC(=O)c2ccc(F)cc2)cnn1C,1,4,-5,2,4
Cc1cc([N+](=O)[O-])ccc1-c1ccc(C2Nc3ccccc3C(=O)N2O)o1 (stereo not drawn),1,68*,-14,17,-1
SMILES,Tb hexokinase,Diaphorase inh,PfGluPho inh,HKDC1 inhibitor,G6PDH counter
O=C(O)CCc1ccc(-c2ccccc2)o1,8,0,66*,-4,8
CCC(=O)N(C1=C(NC(C)C)C(=O)c2ccccc2C1=O)C(C)C,-4,19,18,14,55*
COc1ccccc1NS(=O)(=O)c1cc(NC(=O)CNC(=O)c2ccccc2)ccc1C,35,10,-25,-2,13
COc1ccc(CCNC(=O)c2ccc3c(SCC(=O)O)c4c(nc3c2)CCCC4)cc1OC,-13,68*,-18,6,2
CCOC(=O)C1=C(Cc2ccc(C)cc2)C(=O)c2ccccc2C1=O,-3,40,.,.,54*
Oc1ccccc1C1Nc2cccc3cccc(c23)N1,-18,34,12,3,19
O=C(O)C1Nc2c(O)cccc2C2C=CCC12 (stereo not drawn),6,78*,8,6,24
Cc1ccccc1C(=O)Nc1sc2c(c1C(=O)O)CCC2,-19,5,8,-8,1
CC(=O)N1CCN(C(=O)c2ccccc2NS(=O)(=O)c2ccc(F)cc2)CC1,.,.,7,-1,.
N=c1c(C(=O)NC2CCCC2)cc2c(=O)n3ccccc3nc2n1C1CCCC1,-5,6,22,4,19
CNc1oc(Cc2ccccc2)nc1S(=O)(=O)c1ccc(Cl)cc1,0,54*,1,-8,3
CNc1ccc(Br)cc(C(=O)/C=C/c2ccc(Cl)cc2Cl)c1=O,-7,85*,25,19,34
O=C(CCCCCNc1nc(=S)[nH]c2ccccc12)N1CCN(c2ccccn2)CC1,-2,52*,.,.,2
NC1=NC(=Nc2ccc(Cl)cc2)c2ccccc21,-18,4,6,5,6
CCC1(C)Cc2c(C#N)c(N)n(-c3ccccc3)c(=S)c2CO1 (stereo not drawn),-3,43,40,1,19
COc1ccc(C(=O)NCCNC(=O)c2cnccn2)cc1OC,.,.,0,-2,.
CNC(=S)N1CCC(C(=O)c2ccc(Cl)cc2)CC1,.,.,-3,.,.
COc1ccc(-n2nc3cc(C)c(N)c(Br)c3n2)cc1,0,74*,15,18,25
CCc1c(C)nc2nc(SCc3ccccc3)[nH]n2c1=O,.,.,3,-2,.
CSC(=NCc1cccnc1)NS(=O)(=O)c1cccs1,2,74*,6,2,2
Cc1cc(C)c[n+](CC(=O)c2ccc(NC(=O)c3ccccc3)cc2)c1,2,71*,18,-5,17
Nc1ccc2nn(-c3ccccc3)nc2c1,-14,60*,-18,8,32
CC(C)c1ccc(N(CC(=O)NCc2ccc(F)cc2)C(=O)c2csnn2)cc1,0,21,-3,-1,10
CCC(NC(C)C)C(O)c1ccc(O)c(O)c1 (stereo not drawn),2,59*,33,11,63*
COc1ccc(/C=N/NC(=O)c2ccc(C)cc2)cc1CN1CCN(c2ccc(F)cc2)CC1,-7,13,-11,-1,0
O=C(NCC1CCCO1)c1cn(-c2ccccc2)nc1-c1ccccc1 (stereo not drawn),-4,58*,-14,-3,7
Cc1cccc2nnc(-c3ccccc3)n12,.,.,6,-8,.
CC1CC(=O)c2c(cc3c(-c4c(O)cc(O)c5c(O)c6c(cc45)OC(C)CC6=O)c(O)cc(O)c3c2O)O1 (stereo not drawn),-40,64*,-22,12,18
O=S1(=O)N[C@@H](Cc2ccccc2)COc2ccc(Cl)cc21,.,.,-1,.,.
O=C(COc1ccc(Cl)cc1)Nc1nnc(S(=O)(=O)N2CCCCCC2)s1,.,.,-18,-4,.

# Source: PubChem BioAssay (several laboratories)
